Reference: PMC4596243 (Cancer chemotherapy and pharmacology, 2013)
Values joined by “and” are separate entries in the source; they are usually repeats but may differ in a detail not shown here. Identical values can stand only once. Like-named read-outs stand apart in the source and are kept apart here. Each block holds one compound with its values, some of them ahead of it.

Tests used:
[1] = type: in vivo, rat; conditions: for AUC(0-inf): AUC0–∞
U87 glioma = assay: In vivo susceptibility-contrast MRI of tumor vasculature after cediranib; design: species or system mice; conditions: cediranib once daily
How it was run: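 Mice bearing brain U87 tumours imaged at 9.4T on day 12 (2 control, 2 given test compound once daily until sacrifice) or day 21 (3 control, 1 treated). Multi-echo gradient-echo (TR 400 ms) and spin-echo (TR 2000 ms), 16 coronal 1-mm slices, 0.1 mm in-plane, before/after i.v. Feridex 25 mg Fe/kg. Vessel size from (ΔR2*/ΔR2)^3/2; manual tumour ROIs versus mirrored contralateral ROIs, histograms compared.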

recurrent GBM = conditions: cited from earlier work
[2] = TMZ administered with TNP-470; murine glioma model; cited from earlier work
[3] = corrected for recovery, post-cediranib, individual animal
[4] = corrected for recovery, pre-cediranib, individual animal
[5] = post- vs pre-cediranib, tumor ECF, not statistically significant

T1/2 [1, 3]: 1.5 h and 1.7 h and 3.4 h | AUC(0-inf) ([1]; male, athymic, rat, tumor ECF (brain microdialysate), po, 50 mg/kg, corrected for recovery, post-cediranib, mean ± S.D.): 3720 ± 610 ng·h/mL | AUC(0-inf) ([1]; male, athymic, rat, tumor ECF (brain microdialysate), po, 50 mg/kg, corrected for recovery, pre-cediranib, mean ± S.D.): 1820 ± 640 ng·h/mL | AUC(0-inf) ([1]; male, athymic, rat, tumor ECF (brain microdialysate), po, 50 mg/kg, raw data, post-cediranib, mean ± S.D.): 2840 ± 400 ng·h/mL | AUC(0-inf) ([1]; male, athymic, rat, tumor ECF (brain microdialysate), po, 50 mg/kg, raw data, pre-cediranib, mean ± S.D.): 1310 ± 510 ng·h/mL | Cmax ([1]; male, athymic, rat, tumor ECF (brain microdialysate), po, 50 mg/kg, Cmax, corrected for recovery, post-cediranib, mean ± S.D.): 830 ± 450 ng/mL | Cmax ([1]; male, athymic, rat, tumor ECF (brain microdialysate), po, 50 mg/kg, Cmax, corrected for recovery, pre-cediranib, mean ± S.D.): 590 ± 220 ng/mL | half-life ([1]; male, athymic, rat, tumor ECF (brain microdialysate), po, 50 mg/kg, T1/2, corrected for recovery, post-cediranib, mean ± S.D.): 2 ± 0.9 h | half-life ([1]; male, athymic, rat, tumor ECF (brain microdialysate), po, 50 mg/kg, T1/2, corrected for recovery, pre-cediranib, mean ± S.D.): 1.7 ± 0.3 h | half-life ([1]; male, athymic, rat, tumor ECF (brain microdialysate), po, 50 mg/kg, T1/2, raw data, post-cediranib, mean ± S.D.): 2 ± 0.9 h | half-life ([1]; male, athymic, rat, tumor ECF (brain microdialysate), po, 50 mg/kg, T1/2, raw data, pre-cediranib, mean ± S.D.): 1.7 ± 0.3 h | increase in ECF-TMZ AUC0-∞ after cediranib administration [1, 5]: 2.0 fold and 2 fold | increase in ECF-TMZ Cmax after cediranib administration [1, 5]: 1.4 fold
Structure (SMILES): Cn1nnc2c(C(N)=O)ncn2c1=O [TMZ, temozolomide]
AUC0–∞ [1, 3]: 3120 ng·h/mL and 4520 ng·h/mL and 3870 ng·h/mL and 3100 ng·h/mL | Cmax [1, 3]: 1610 ng/mL and 650 ng/mL and 310 ng/mL and 1290 ng/mL and 640 ng/mL and 690 ng/mL | AUC0–∞ [1, 4]: 1730 ng·h/mL and 2380 ng·h/mL and 600 ng·h/mL and 2480 ng·h/mL and 1500 ng·h/mL and 1970 ng·h/mL and 2090 ng·h/mL | Cmax [1, 4]: 460 ng/mL and 620 ng/mL and 190 ng/mL and 710 ng/mL and 690 ng/mL and 900 ng/mL and 530 ng/mL | Cmax ([1]; raw data, pre-cediranib, TMZ 50 mg/kg oral, tumor ECF, individual animal): 510 ng/mL and 540 ng/mL and 380 ng/mL and 400 ng/mL and 470 ng/mL and 100 ng/mL

Structure (SMILES): COc1cc2c(Oc3ccc4[nH]c(C)cc4c3F)ncnc2cc1OCCCN1CCCC1 [cediranib]
average vessel size (ΔR2*/ΔR2)^3/2 in treated tumor (U87 glioma; D12): lower compared to the contralateral ROI | effect on vessel size in treated tumor (U87 glioma; D21): not apparent | progression-free survival (PFS) (recurrent GBM; cediranib monotherapy, recurrent GBM patients): increased progression-free survival | duration of tumor vessel normalization (recurrent GBM; once daily cediranib, patients with recurrent GBM, starting as early as one day after the treatment): at least 28 days

Structure (SMILES): CO[C@@H]1[C@H](OC(=O)NC(=O)CCl)CC[C@]2(CO2)[C@H]1[C@@]1(C)O[C@@H]1CC=C(C)C [TNP-470]
reduction of TMZ in tumor concentrations [2]: 50%
